Test results reported in PubChem BioAssay AID588724 (Johns Hopkins Ion Channel Center, 2011).
Values joined by “and” are separate entries in the source; they are usually repeats but may differ in a detail not shown here. Identical values can stand only once. Active and inactive are the calls of the source.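 How the source made its calls: active means blocks the KCNK9 potassium channel at some tested dose and a concentration-response curve can be fitted; inactive means no blocking at any dose, or no curve could be fitted.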

Target: Potassium channel subfamily K member 9 (Homo sapiens) (UniProt Q9NPC2)
Test: blockers of TASK3 potassium channel KCNK9 – cell-based, round III, SAR follow-up (AID 588724)
Conditions: HEK293-KCNK9, FluxOR thallium flux fluorescence
In short: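 System – stable KCNK9-expressing HEK293 cells · Schedule – dye loading 90 min, compound 20 min, both room temperature, dark · Signal – FluxOR thallium-sensitive dye fluorescence, 10 s baseline, 110 s post-stimulus recording · Repeats – replicates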

Sequence of Potassium channel subfamily K member 9 (Homo sapiens) (Q9NPC2 whole entry, looked up): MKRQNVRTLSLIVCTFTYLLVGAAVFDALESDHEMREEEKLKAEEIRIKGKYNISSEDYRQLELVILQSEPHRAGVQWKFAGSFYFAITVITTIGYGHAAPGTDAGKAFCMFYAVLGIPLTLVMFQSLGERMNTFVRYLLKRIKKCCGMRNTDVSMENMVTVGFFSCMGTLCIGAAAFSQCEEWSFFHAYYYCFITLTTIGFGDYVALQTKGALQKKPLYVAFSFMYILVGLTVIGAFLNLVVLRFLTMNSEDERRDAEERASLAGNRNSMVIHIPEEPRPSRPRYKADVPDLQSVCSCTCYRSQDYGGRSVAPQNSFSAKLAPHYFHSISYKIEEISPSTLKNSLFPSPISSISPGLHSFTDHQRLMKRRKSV

Compound	IC50
CC(C1CC2CCC1C2)n1c(-c2cccs2)n[nH]c1=S (stereo not drawn)	110 nM
CC(CCC1CCCC1)n1c(-c2ccco2)n[nH]c1=S (stereo not drawn)	907 nM
CC(C1CC2CCC1C2)n1c(-c2cccn2C)n[nH]c1=S (stereo not drawn)	1390 nM
CC(C1CC2CCC1C2)n1c(SCC(=O)c2ccc(Cl)c(Cl)c2)nnc1-c1ccco1 (stereo not drawn)	7770 nM
CC(C1CC2CCC1C2)n1c(-c2ccccn2)n[nH]c1=S (stereo not drawn)	2370 nM
COc1ccc(C(=O)CSc2nnc(-c3ccco3)n2C(C)C2CC3CCC2C3)cc1OC (stereo not drawn)	1840 nM
COc1cc(OC)cc(-c2n[nH]c(=S)n2C(C)C2CC3CCC2C3)c1 (stereo not drawn)	1030 nM
CC(C1CC2CCC1C2)n1c(-c2ccco2)nnc1C(F)(F)F (stereo not drawn)	16400 nM
CC(NC(=O)c1ccco1)C1CC2CCC1C2 (stereo not drawn)	13400 nM
C[C@H](C1CCCCC1)n1c(-c2ccco2)n[nH]c1=S	187 nM
CC(C1CC2CCC1C2)n1c(-c2cccc(F)c2)n[nH]c1=S (stereo not drawn)	134 nM
COc1ccc(CCSc2nnc(-c3ccco3)n2C(C)C2CC3CCC2C3)cc1OC (stereo not drawn)	2240 nM
CC(C1CCCCC1)n1c(-c2ccco2)n[nH]c1=S (stereo not drawn)	3580 nM
CC(C1CC2CCC1C2)n1c(SCC(=O)c2ccccc2)nnc1-c1ccco1 (stereo not drawn)	5210 nM
COc1ccccc1C(=O)Nc1cccc(NC(=O)c2cccc3ccccc23)c1	236 nM
CC(C1CC2CCC1C2)N(C)C(=O)c1ccco1 (stereo not drawn)	361 nM
CC(C1CC2CCC1C2)n1cnnc1-c1ccco1 (stereo not drawn)	1700 nM
CSc1nnc(-c2ccco2)n1C(C)C1CC2CCC1C2 (stereo not drawn)	21400 nM

Compound	IC50
CC(C1CC2CCC1C2)n1c(SCC#N)nnc1-c1cccs1 (stereo not drawn)	17700 nM
C[C@@H](C1CCCCC1)n1c(-c2ccco2)n[nH]c1=S	9410 nM
CC(C)Oc1ccccc1C(=O)Nc1cccc(NC(=O)c2ccccc2OC(F)(F)F)c1	65.1 nM
COc1cccc(-c2nnc(S(C)(=O)=O)n2C(C)C2CC3CCC2C3)c1 (stereo not drawn)	18000 nM
COc1cccc(-c2n[nH]c(=S)n2C(C)C2CC3CCC2C3)c1OC (stereo not drawn)	2360 nM
COc1cccc(Cc2n[nH]c(=S)n2C(C)C2CC3CCC2C3)c1 (stereo not drawn)	2570 nM
CC(C1C2CCC1CC2)n1c(-c2ccco2)n[nH]c1=S (stereo not drawn)	1170 nM
CC(C1CC2CCC1C2)n1c(SCC(=O)c2ccc3c(c2)OCO3)nnc1-c1ccco1 (stereo not drawn)	1600 nM
CC(CC1CC2CCC1C2)n1c(-c2ccco2)n[nH]c1=S (stereo not drawn)	292 nM
CC(C1CC2CCC1C2)n1c(-c2cccc(N(C)C)c2)n[nH]c1=S (stereo not drawn)	2270 nM
COc1cccc(C(=O)CSc2nnc(-c3ccco3)n2C(C)C2CC3CCC2C3)c1 (stereo not drawn)	4650 nM
CC(C1CC2CCC1C2)n1c(SCc2ccccc2)nnc1-c1ccco1 (stereo not drawn)	1390 nM
COc1ccc(C(=O)CSc2nnc(-c3ccco3)n2C(C)C2CC3CCC2C3)cc1 (stereo not drawn)	9140 nM
CC(C)c1ccccc1C(=O)Nc1cccc(NC(=O)c2ccccc2OC(F)(F)F)c1	732 nM
CC(C1CC2CCC1C2)n1c(-c2ccccc2F)n[nH]c1=S (stereo not drawn)	109 nM
CC(C1CC2CCC1C2)n1c(SC(F)F)nnc1-c1ccco1 (stereo not drawn)	8460 nM
CC(C1CC2CCC1C2)n1c(-c2ccco2)n[nH]c1=S (stereo not drawn)	150 nM and 290 nM

Same assay, conditions: HEK293-KCNK9, FluxOR thallium flux fluorescence; at 30 µM (top of the series)

Compound	normalised flux ratio, lower = inhibition
S=c1[nH]nc(-c2ccco2)n1CC1CC2CCC1C2 (stereo not drawn)	inactive
CC(C1CC2CCC1C2)n1c(-c2cccnc2)n[nH]c1=S (stereo not drawn)	inactive
COc1ccccc1C(=O)Nc1cc(NC(=O)c2ccccc2C(C)C)ccc1F	inactive
CC(C1CC2CCC1C2)n1c(-c2ccc(N(C)C)cc2)n[nH]c1=S (stereo not drawn)	inactive
S=c1[nH]nc(-c2ccco2)n1C1CC2CCC1C2 (stereo not drawn)	inactive
CC(C1CC2CCC1C2)n1c(-c2ccncc2)n[nH]c1=S (stereo not drawn)	inactive
CC(C1CC2CCC1C2)n1c(-c2ccco2)n[nH]c1=O (stereo not drawn)	inactive
CC(c1cccc2ccccc12)n1c(-c2ccco2)n[nH]c1=S (stereo not drawn)	inactive
